Structures are written as SMILES.

For series [1], the target named is T1, Human immunodeficiency virus type 1 integrase (Human immunodeficiency virus 1, UniProt Q7ZJM1). The series can be described thus: Inhibition of HIV1 recombinant integrase 3' processing activity using [32P]-labeled oligonucleotide a substrate after 30 mins by electrophoretic analysis. The essentials: (§1)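 Gel-based IN assay run in vitro with Mg2+ as cofactor. IC50 values were determined separately for the 3'-processing and strand transfer reactions.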

In series [2] the target is T1, Human immunodeficiency virus type 1 integrase. Description: Inhibition of HIV1 recombinant integrase strand transfer activity using [32P]-labeled oligonucleotide a substrate after 30 mins by electrophoretic analysis. Summed up:
as §1

Series [3] in a line: Selectivity index, ratio of CC50 for human HOS cells to EC50 for HIV1 expressing wild type integrase. The class given is toxicity, cell-based. The note with it: read-out: Ratio CC50/EC50.
The subject of the next series is HOS. Description: Cytotoxicity against human HOS cells assessed as reduction in ATP level. The class given is cell-based.
Series [4] relates to Human immunodeficiency virus 1. Description: Antiviral activity against HIV1 expressing wild type integrase infected in HOS cells. The class given is functional, organism-based. The note with it: Human immunodeficiency virus 1, HOS. Summed up:
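HOS cells infected with a lentiviral vector carrying wild-type IN; EC50 from the infected cells.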

Series [5] deals with Human immunodeficiency virus 1. The series can be described thus: Ratio of EC50 for HIV1 expressing integrase Y143R mutant to EC50 for HIV1 expressing wild type integrase. The series is classed as functional.

T1 sequence (Q7ZJM1 whole entry): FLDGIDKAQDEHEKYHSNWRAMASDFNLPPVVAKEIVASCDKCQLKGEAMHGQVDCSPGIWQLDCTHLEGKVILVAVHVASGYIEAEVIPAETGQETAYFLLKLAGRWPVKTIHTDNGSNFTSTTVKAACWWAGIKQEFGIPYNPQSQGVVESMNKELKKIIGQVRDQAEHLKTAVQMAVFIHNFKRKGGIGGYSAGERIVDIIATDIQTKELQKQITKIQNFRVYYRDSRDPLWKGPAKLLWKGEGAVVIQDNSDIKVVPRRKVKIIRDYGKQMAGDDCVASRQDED

Regarding `CC(C)c1c(O)c(O)c2c(c1S(=O)(=O)N(C)C)CN(Cc1ccc(F)c(Cl)c1)C2=O`, the IC50 is over 111 µM in series [1] and 0.19 µM in series [2]. Besides, in series [3], the selectivity ratio was found to be 3. The cytotoxic concentration (CC50) in the series with HOS is 12.1 µM. The molecule also yielded an EC50 in series [4] of 3.6 µM.

Consider `O=C1c2c(cc(-c3ccccc3)c(O)c2O)CN1Cc1ccc(F)c(Cl)c1`, for which the figures for the IC50 in series [1] and in series [2] were over 111 µM and 0.87 µM, respectively.

Consider `CN(C)CCCNS(=O)(=O)c1cc(O)c(O)c2c1CN(Cc1ccc(F)c(Cl)c1)C2=O`, for which the IC50 in series [1] was determined as 15.9 µM; in series [2], 0.24 µM.

Regarding `O=C1c2c(cc(O)c(O)c2O)CN1Cc1ccc(F)c(Cl)c1`, the IC50 in series [1] came out at 36 µM; in series [2], 1.5 µM.

In the case of `O=C1c2c(O)c(O)cc(S(=O)(=O)NCc3ccccn3)c2CN1Cc1ccc(F)c(Cl)c1`, the IC50 turned out to be 23 µM in series [1] and 0.37 µM in series [2].

`O=C(O)CNS(=O)(=O)c1cc(O)c(O)c2c1CN(Cc1ccc(F)c(Cl)c1)C2=O`: the figures for the 50% inhibitory concentration (IC50) in series [1] and in series [2] were 11.7 µM and 0.08 µM, respectively. Moreover, the selectivity ratio in series [3] was determined as 115. For the same molecule, in the series on HOS, the 50% cytotoxic concentration (CC50) stood at 107 µM. The molecule also returned an EC50 in series [4] of 0.929 µM. For the same molecule, the “Ratio EC50” value in series [5] came out at 3.

In the case of `O=C1c2c(O)c(O)cc(S(=O)(=O)N3CCOCC3)c2CN1Cc1ccc(F)c(Cl)c1`, the IC50 in series [1] was 6.8 µM; in series [2], 0.047 µM. Further, the selectivity ratio in series [3] was 241. Also, in the series on HOS, the CC50 was found to be 5.3 µM. Besides, it took 0.022 µM to reach a half-maximal effect in series [4] (EC50). Further, in series [5], the “Ratio EC50” value was 2.

Regarding `CN1CCN(S(=O)(=O)c2cc(O)c(O)c3c2CN(Cc2ccc(F)c(Cl)c2)C3=O)CC1`, the values for the half-maximal inhibitory concentration (IC50) in series [1] and in series [2] were 23 µM and 0.4 µM, respectively. Besides, the selectivity ratio in series [3] came out at 144. Further, the CC50 with HOS was 6.2 µM. For the same molecule, the EC50 in series [4] came out at 0.043 µM. Besides, the “Ratio EC50” value in series [5] was found to be 1.

For `CC(C)c1c(O)c(O)c2c(c1S(=O)(=O)N1CCOCC1)CN(Cc1ccc(F)c(Cl)c1)C2=O`, the figures for the IC50 in series [1] and in series [2] were over 111 µM and 0.41 µM, respectively. Also, the selectivity ratio in series [3] stood at 2. Besides, the CC50 in the series on HOS was determined as 5.9 µM. The midpoint of the response in series [4], the EC50, lay at 3.4 µM. In addition, the “Ratio EC50” value in series [5] is listed as 4.

Consider `Cc1c(O)c(O)c2c(c1S(=O)(=O)N(C)C)CN(Cc1ccc(F)c(Cl)c1)C2=O`, for which the values for the IC50 in series [1] and in series [2] were 49.7 µM and 2.8 µM, respectively. In addition, in series [3], the selectivity ratio turned out to be 20. In the series with HOS, the CC50 is 6.3 µM. In series [4], this molecule showed an EC50 of 0.322 µM. The “Ratio EC50” value in series [5] is recorded as 2.

As for `CCCCc1cc2c(c(O)c1O)C(=O)N(Cc1ccc(F)c(Cl)c1)C2`, the figures for the IC50 in series [1] and in series [2] were over 111 µM and 6.8 µM, respectively.

For the molecule `O=C1c2c(O)c(O)cc(S(=O)(=O)NCCN3CCNCC3)c2CN1Cc1ccc(F)c(Cl)c1`, the results for the IC50 in series [1] and in series [2] were 19.3 µM and 0.31 µM, respectively.

`CN(C)S(=O)(=O)c1ccc(-c2cc3c(c(O)c2O)C(=O)N(Cc2ccc(F)c(Cl)c2)C3)cc1`: the IC50 in series [1] was over 111 µM; in series [2] it was 0.4 µM.

`CCCCc1c(O)c(O)c2c(c1S(=O)(=O)N(C)C)CN(Cc1ccc(F)c(Cl)c1)C2=O`: the IC50 in series [1] is over 111 µM; in series [2], 2.3 µM. The selectivity ratio in series [3] worked out at 2. In the series with HOS, the CC50 was 7 µM. It took 3.8 µM to reach a half-maximal effect in series [4] (EC50). In addition, in series [5], the “Ratio EC50” value worked out at 1.

`Cc1cc2c(c(O)c1O)C(=O)N(Cc1ccc(F)c(Cl)c1)C2`: the results for the IC50 in series [1] and in series [2] were over 111 µM and 11.5 µM, respectively.

Turning to `O=C1c2c(ccc(O)c2O)CN1Cc1ccc(F)c(Cl)c1`, the selectivity ratio in series [3] was found to be 12. Also, in series [4], the 50% effective concentration (EC50) amounted to 0.447 µM. In series [5], the “Ratio EC50” value is 1.

Consider `CN(C)S(=O)(=O)c1ccc(-c2c(O)c(O)c3c(c2S(=O)(=O)N(C)C)CN(Cc2ccc(F)c(Cl)c2)C3=O)cc1`, for which the IC50 in series [1] stood at 35.2 µM; in series [2] it was 0.25 µM. Also, the selectivity ratio in series [3] is 21. Further, the CC50 in the series with HOS turned out to be 2.8 µM. Besides, the EC50 in series [4] was determined as 0.132 µM. The “Ratio EC50” value in series [5] stood at 4.

On to `CCN(CC)S(=O)(=O)c1cc(O)c(O)c2c1CN(Cc1ccc(F)c(Cl)c1)C2=O`, for which the half-inhibitory concentration (IC50) in series [1] came to 9.5 µM; in series [2], 0.054 µM. The selectivity ratio in series [3] turned out to be 494. In addition, the CC50 in the series with HOS worked out at 8.4 µM. Besides, in series [4], a half-maximal response (EC50) required 0.017 µM. In addition, the “Ratio EC50” value in series [5] turned out to be 3.

Consider `CNS(=O)(=O)c1cc(O)c(O)c2c1CN(Cc1ccc(F)c(Cl)c1)C2=O`, for which the IC50 amounted to 17.5 µM in series [1] and 0.12 µM in series [2]. Further, the selectivity ratio in series [3] is 108. In the series with HOS, the half-maximal cytotoxic concentration (CC50) came to 4.3 µM. Besides, a half-maximal effect in series [4] (EC50) was put at 0.04 µM. Also, the “Ratio EC50” value in series [5] is on record as 1.

On to `CC(C)c1cc2c(c(O)c1O)C(=O)N(Cc1ccc(F)c(Cl)c1)C2`, for which the 50% inhibitory concentration (IC50) was over 111 µM in series [1] and 5.4 µM in series [2].

Regarding `CN(CC(=O)O)S(=O)(=O)c1cc(O)c(O)c2c1CN(Cc1ccc(F)c(Cl)c1)C2=O`, the IC50 is 6.9 µM in series [1] and 0.058 µM in series [2]. The selectivity ratio in series [3] was 680. Further, in the series on HOS, the CC50 came out at 95.2 µM. In series [4], this molecule showed an EC50 of 0.14 µM. For the same molecule, the “Ratio EC50” value in series [5] turned out to be 2.

In the case of `O=C1c2c(O)c(O)cc(S(=O)(=O)NCCN3CCOCC3)c2CN1Cc1ccc(F)c(Cl)c1`, the IC50 turned out to be 30.2 µM in series [1] and 0.32 µM in series [2].

As to `O=C1c2c(O)c(O)cc(S(=O)(=O)NCCCBr)c2CN1Cc1ccc(F)c(Cl)c1`, the IC50 in series [1] is 14.7 µM; in series [2], 0.11 µM. Besides, the selectivity ratio in series [3] turned out to be 49. The CC50 in the series with HOS was 4.6 µM. In addition, the EC50 in series [4] amounted to 0.093 µM. Further, the “Ratio EC50” value in series [5] amounted to 1.

For `NCCN1CCN(S(=O)(=O)c2cc(O)c(O)c3c2CN(Cc2ccc(F)c(Cl)c2)C3=O)CC1`, the figures for the IC50 in series [1] and in series [2] were 21.2 µM and 0.19 µM, respectively.

As to `CN(C)S(=O)(=O)c1c(O)c(O)c(O)c2c1CN(Cc1ccc(F)c(Cl)c1)C2=O`, the half-maximal inhibitory concentration (IC50) is 7.6 µM in series [1] and 0.26 µM in series [2]. Also, the selectivity ratio in series [3] was 29. Further, the CC50 with HOS turned out to be 4.6 µM. The molecule further displayed an EC50 in series [4] of 0.159 µM. In series [5], the “Ratio EC50” value is reported as 2.

The term IC50 denotes the point on the concentration scale where inhibition reaches its midpoint. The term CC50 denotes the concentration at which the toxic effect on the cells reaches its halfway point. A word on the EC50: it is the concentration that produces a half-maximal response. A low value points to higher potency in that assay.

Source of the values: ChEMBL document CHEMBL2203025, “6,7-Dihydroxy-1-oxoisoindoline-4-sulfonamide-containing HIV-1 integrase inhibitors” (Bioorg Med Chem Lett, 2012).
